Results pooled from the literature.
Each line is one published result; the experiments were not run side by side.
Read-out: cell growth or viability

SMILES | cell line | technique | tested at | time | quantity | value
NCC(=O)Nc1ccccc1/N=c1\cc(-c2ccc3c(c2)OCO3)oc2c([N+](=O)[O-])cccc12 | HCT-116 | CCK-8 | 1 µM | – | inhibition | 12.2%
O=C(NCc1cn(Cc2cccc(Cl)c2)nn1)Nc1ccc(Cl)cc1 | PC-9 | CCK-8 | 50 µM | 72 h | viability | 90%
COc1ccc(NC(=O)Nc2cccc(-c3cn(Cc4ccc(Br)cc4)nn3)c2)cc1 | PC-9 | CCK-8 | 50 µM | 72 h | viability | 90.3%
O=C(NCc1cn(Cc2ccc(Br)cc2)nn1)Nc1ccccc1Br | PC-9 | CCK-8 | 50 µM | 72 h | viability | 163%
N#CCCN(C(=O)CCl)c1ccc2c(c1)OCCN2CC(=O)N1CCC(C(=O)Nc2ccc(C(=O)NCCCCCCC(=O)NO)cc2)CC1 | U-87 MG | MTT | – | – | EC50 | > 50 µM
COc1ccc(NC(=O)Nc2cccc(-c3cn(Cc4ccc(C)cc4)nn3)c2)cc1 | PC-9 | CCK-8 | 20 µM | 72 h | viability | 159%
O=C(Nc1ccc(Cl)cc1)Nc1cccc(-c2cn(Cc3cccc(Cl)c3)nn2)c1 | PC-9 | CCK-8 | 20 µM | 72 h | viability | 102%
CCCCCCCCCCCCCCCCCCOc1ccc(CC(=O)OCCC[N+](C)(C)C)cc1 | EKVX | SRB | 10 µM | – | inhibition | 3.92%
O=C(Nc1ccccc1/N=c1\cc(-c2ccc3c(c2)OCO3)oc2ccccc12)N1CCOCC1 | HCT-116 | CCK-8 | 1 µM | – | inhibition | 11.2%
O=C(Nc1ccc(-c2cn(Cc3ccc(Br)cc3)nn2)cc1)Nc1ccccc1Br | PC-9 | CCK-8 | 50 µM | 72 h | viability | 106%
O=C(Nc1cc(C(F)(F)F)cc(C(F)(F)F)c1)Nc1nc2cc(-c3ccc4ncn(Cc5ccccc5)c(=O)c4c3)ccc2s1 | PC-9 | MTT | – | 72 h | IC50 | > 20 µM
CCCCCCCCCCCCCCCCCCOc1cccc(CC(=O)OCC[N+](C)(C)C)c1 | EKVX | SRB | 10 µM | – | inhibition | 1.89%
NC(=O)C1CCCN1C(=O)Nc1ccccc1/N=c1\cc(-c2ccc3c(c2)OCCO3)oc2cc(F)ccc12 (centres unmarked) | HCT-116 | CCK-8 | 1 µM | – | inhibition | 13.6%
Cc1nc(Nc2ncc(C(=O)Nc3c(C)cccc3Cl)s2)cc(N2CC[C@H](O)C2)n1 | Raji | ATP luminescence | 10 µM | 72 h | inhibition | -2%
NCC(=O)Nc1ccccc1/N=c1\cc(-c2ccc3c(c2)OCO3)oc2c(N)cccc12 | HCT-116 | CCK-8 | 1 µM | – | inhibition | 14.3%
O=C(Nc1ccc(Cl)cc1)Nc1cccc(-c2cn(Cc3cccc(Br)c3)nn2)c1 | PC-9 | CCK-8 | 50 µM | 72 h | viability | 92.9%

SMILES | cell line | technique | tested at | time | quantity | value
NCCC(=O)Nc1ccccc1/N=c1\cc(-c2ccc3oc(N)nc3c2)oc2ccccc12 | HCT-116 | CCK-8 | 1 µM | – | inhibition | 42.7%
O=C(NCc1cn(Cc2ccc(Br)cc2)nn1)Nc1ccc(Cl)cc1 | PC-9 | CCK-8 | 50 µM | 72 h | viability | 179%
COc1cccc(NC(=O)Nc2nc3cc(-c4ccc5ncn(Cc6ccccc6)c(=O)c5c4)ccc3s2)c1 | PC-9 | MTT | – | 72 h | IC50 | > 20 µM
COc1ccc2/c(=N/c3ccccc3NC(=O)N3CCOCC3)cc(-c3ccc4c(c3)OCCO4)oc2c1 | HCT-116 | CCK-8 | 1 µM | – | inhibition | 11.6%
COc1ccc(NC(=O)NCc2cn(Cc3ccc(C)cc3)nn2)cc1 | PC-9 | CCK-8 | 50 µM | 72 h | viability | 113%
Cc1nc(NC(=O)N2CCC[C@H]2C(N)=O)sc1-c1ccnc(C(C)(C)C(F)(F)F)c1 | KYSE-510 | ATP luminescence | – | 5 days | EC50 | 1.5 µM
COc1ccc(NC(=O)Nc2cccc(-c3cn(Cc4ccccc4C)nn3)c2)cc1 | PC-9 | CCK-8 | 50 µM | 72 h | viability | 98.2%
CC(C)NC(=O)Nc1nc2cc(-c3ccc4ncn(Cc5ccccc5)c(=O)c4c3)ccc2s1 | PC-9 | MTT | – | 72 h | IC50 | > 20 µM
CCCCCCCCCCCCCCCCCCOc1ccccc1CC(=O)OCC[N+]1(C)CCCC1 | EKVX | SRB | 10 µM | – | inhibition | 46.1%
N[C@@H](CO)C(=O)Nc1ccccc1/N=c1\cc(-c2ccc3c(c2)OCO3)oc2ccccc12 | HCT-116 | CCK-8 | 1 µM | – | inhibition | 12.2%
CCCCCCCCCCCCCCCCCCOc1ccccc1CC(=O)OCC[N+](CC)(CC)CC | EKVX | SRB | 10 µM | – | inhibition | 56.6%
C[C@H](Nc1ccc2c(c1)OCCn1cc(N3C(=O)OC[C@H]3C(F)F)nc1-2)C(N)=O | SK-OV-3 | ATP luminescence | – | 5 days | EC50 | 0.0574 µM
CCCCCCCCCCCCCCCCCCOc1ccccc1CC(=O)OCC[N+]1(C)CCOCC1 | EKVX | SRB | 10 µM | – | inhibition | 13.3%
O=C(NCc1ccccc1)Nc1nc2cc(-c3ccc4ncn(Cc5ccccc5)c(=O)c4c3)ccc2s1 | PC-9 | MTT | – | 72 h | IC50 | > 20 µM
COc1ccc(NC(=O)Nc2ccc(-c3cn(Cc4cccc(Cl)c4)nn3)cc2)cc1 | PC-9 | CCK-8 | 50 µM | 72 h | viability | 90.4%
COc1ccc2/c(=N/c3ccccc3NC(=O)CN)cc(-c3ccc4c(c3)OCCO4)oc2c1 | HCT-116 | CCK-8 | 1 µM | – | inhibition | 11.4%
